The target of data set [1] is 5-hydroxytryptamine receptor 6 (Homo sapiens, UniProt P50406). Nature of the data set: Binding affinity against 5-Hydroxy tryptamine 6 receptor.
For data set [2], the target named is T1, 5-hydroxytryptamine receptor 2C (Homo sapiens, UniProt P28335).
T1 sequence (P28335 whole entry): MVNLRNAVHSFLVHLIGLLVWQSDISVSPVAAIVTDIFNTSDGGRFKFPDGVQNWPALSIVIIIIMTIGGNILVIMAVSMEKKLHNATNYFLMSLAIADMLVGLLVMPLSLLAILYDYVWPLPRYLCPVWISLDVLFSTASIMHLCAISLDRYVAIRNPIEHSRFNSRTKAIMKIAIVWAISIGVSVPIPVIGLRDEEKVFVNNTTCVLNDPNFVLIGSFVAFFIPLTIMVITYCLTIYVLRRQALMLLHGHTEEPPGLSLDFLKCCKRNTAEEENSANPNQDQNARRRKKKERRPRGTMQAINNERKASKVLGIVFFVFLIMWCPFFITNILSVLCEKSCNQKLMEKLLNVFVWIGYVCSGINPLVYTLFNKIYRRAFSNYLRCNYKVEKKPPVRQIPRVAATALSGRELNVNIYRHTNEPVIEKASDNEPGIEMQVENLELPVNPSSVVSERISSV
Nature of the data set: Binding affinity against 5-Hydroxy tryptamine 2C receptor.

Data set [3] deals with T2, Adrenergic receptor alpha-1 (Homo sapiens, UniProt P35348+P25100+P35368).
T2 sequence (P35348 whole entry): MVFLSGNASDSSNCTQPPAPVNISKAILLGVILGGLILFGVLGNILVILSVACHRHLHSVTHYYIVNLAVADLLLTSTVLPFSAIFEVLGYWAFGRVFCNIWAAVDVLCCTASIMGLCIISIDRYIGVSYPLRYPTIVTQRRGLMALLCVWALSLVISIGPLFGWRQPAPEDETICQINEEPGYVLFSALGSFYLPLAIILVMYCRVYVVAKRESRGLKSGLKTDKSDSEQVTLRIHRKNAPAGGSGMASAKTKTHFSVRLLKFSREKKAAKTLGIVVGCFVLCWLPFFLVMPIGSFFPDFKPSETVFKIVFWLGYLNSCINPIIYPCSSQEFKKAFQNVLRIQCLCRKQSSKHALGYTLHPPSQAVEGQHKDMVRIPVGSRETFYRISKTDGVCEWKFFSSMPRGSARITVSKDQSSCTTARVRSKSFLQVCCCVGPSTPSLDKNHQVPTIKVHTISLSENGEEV
T2 sequence (P25100 whole entry): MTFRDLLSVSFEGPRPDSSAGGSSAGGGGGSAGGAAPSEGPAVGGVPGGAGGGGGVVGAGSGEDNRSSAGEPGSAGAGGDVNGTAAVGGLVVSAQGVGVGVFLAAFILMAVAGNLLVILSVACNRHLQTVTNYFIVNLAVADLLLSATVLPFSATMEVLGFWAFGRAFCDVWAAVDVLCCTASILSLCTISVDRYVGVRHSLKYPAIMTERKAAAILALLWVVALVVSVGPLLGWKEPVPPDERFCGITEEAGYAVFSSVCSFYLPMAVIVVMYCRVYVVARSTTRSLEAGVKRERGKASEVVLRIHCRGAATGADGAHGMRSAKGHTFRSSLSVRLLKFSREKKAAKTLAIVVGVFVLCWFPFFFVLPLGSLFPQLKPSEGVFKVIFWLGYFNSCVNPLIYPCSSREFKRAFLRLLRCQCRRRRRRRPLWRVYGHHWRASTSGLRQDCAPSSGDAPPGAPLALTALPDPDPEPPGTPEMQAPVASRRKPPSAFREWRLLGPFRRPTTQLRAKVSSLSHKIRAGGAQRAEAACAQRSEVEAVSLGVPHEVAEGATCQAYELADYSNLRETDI
T2 sequence (P35368 whole entry): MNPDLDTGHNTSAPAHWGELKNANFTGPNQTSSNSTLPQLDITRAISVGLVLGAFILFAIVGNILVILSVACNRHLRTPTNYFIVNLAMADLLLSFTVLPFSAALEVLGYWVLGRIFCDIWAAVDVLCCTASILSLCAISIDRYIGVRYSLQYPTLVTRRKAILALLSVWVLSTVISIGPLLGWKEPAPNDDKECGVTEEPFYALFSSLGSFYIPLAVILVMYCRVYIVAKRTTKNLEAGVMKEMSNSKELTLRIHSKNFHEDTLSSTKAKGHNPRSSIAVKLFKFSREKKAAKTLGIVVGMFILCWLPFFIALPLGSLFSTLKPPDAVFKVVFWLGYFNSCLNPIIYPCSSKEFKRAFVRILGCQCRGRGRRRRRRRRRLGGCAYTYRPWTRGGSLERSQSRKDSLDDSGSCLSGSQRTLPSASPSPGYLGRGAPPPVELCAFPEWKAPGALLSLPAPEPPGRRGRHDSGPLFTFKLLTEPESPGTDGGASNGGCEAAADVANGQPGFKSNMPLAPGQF
In words: Binding affinity against Alpha1 adrenergic receptor. Format: protein assay.

The target in data set [4] is 5-hydroxytryptamine receptor 7 (Homo sapiens, UniProt P34969). Nature of the data set: Binding affinity against 5-Hydroxy tryptamine 7 receptor. An outline of the steps:
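Membranes from CHO cells expressing human 5-HT7, homogenized, pelleted at 18,000g, stored at -80 °C. Each well held 30 µg protein in 50 mM HEPES. Incubation was 60 min at 25 °C with 0.1-1000 nM compound and 1 nM [3H]-5-carboxamidotryptamine; nonspecific binding was defined with 10 µM serotonin. Stopped with ice-cold HEPES, GF/B filtration, scintillation counting. Ki by nonlinear regression; triplicate or more.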

Data set [5] can be described thus: Oral bioavailability in rat. Format: ADME, organism-based. The note with it: in vivo.

Sequence of 5-hydroxytryptamine receptor 7 (P34969 whole entry): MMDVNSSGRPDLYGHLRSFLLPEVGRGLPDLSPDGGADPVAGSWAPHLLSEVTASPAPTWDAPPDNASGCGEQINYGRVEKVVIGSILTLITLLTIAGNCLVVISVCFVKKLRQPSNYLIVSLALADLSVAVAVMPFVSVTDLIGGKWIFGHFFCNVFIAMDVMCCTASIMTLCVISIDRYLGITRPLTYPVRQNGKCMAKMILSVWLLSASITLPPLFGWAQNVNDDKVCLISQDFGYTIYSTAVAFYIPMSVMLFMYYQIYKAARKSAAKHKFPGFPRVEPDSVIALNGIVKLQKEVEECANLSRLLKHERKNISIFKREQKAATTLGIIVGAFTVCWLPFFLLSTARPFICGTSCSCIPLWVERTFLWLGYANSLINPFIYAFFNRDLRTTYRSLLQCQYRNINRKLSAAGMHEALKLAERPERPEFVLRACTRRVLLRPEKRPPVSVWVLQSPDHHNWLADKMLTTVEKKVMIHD
Sequence of 5-hydroxytryptamine receptor 6 (P50406 whole entry): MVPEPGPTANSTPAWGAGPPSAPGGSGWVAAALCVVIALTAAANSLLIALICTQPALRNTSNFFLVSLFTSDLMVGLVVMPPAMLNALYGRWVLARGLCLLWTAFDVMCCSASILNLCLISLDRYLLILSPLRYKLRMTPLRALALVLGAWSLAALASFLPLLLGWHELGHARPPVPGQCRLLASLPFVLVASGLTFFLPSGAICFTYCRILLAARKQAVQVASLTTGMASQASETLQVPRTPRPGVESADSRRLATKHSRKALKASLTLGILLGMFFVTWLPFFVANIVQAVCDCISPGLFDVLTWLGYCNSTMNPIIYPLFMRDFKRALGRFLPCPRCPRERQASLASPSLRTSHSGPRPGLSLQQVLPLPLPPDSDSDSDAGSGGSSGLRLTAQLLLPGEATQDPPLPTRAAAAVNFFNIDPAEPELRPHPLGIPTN

`C[C@H](Nc1nc(N)nc(NCCOc2ccccc2)n1)c1ccccc1`: the Ki (commonly a dissociation constant, usually derived from enzyme kinetics or from competition with a known ligand) in data set [1] was more than 1000 nM; in data set [2] it was more than 1000 nM; in data set [3], 300 nM; in data set [4], 3 nM. Also, in data set [5], the bioavailability (in general, the share of a dose that reaches the circulation, judged against a reference dose that is usually intravenous) amounted to 12%.
On to `C[C@H](Nc1nc(N)nc(NCCc2ccccn2)n1)c1ccc(F)cc1`, for which the Ki was more than 1000 nM in data set [1], 160 nM in data set [2], more than 1000 nM in data set [3] and 9 nM in data set [4]. For the same molecule, the bioavailability in data set [5] was 15%.
`Cc1nc(NCCOc2ccccc2)nc(N[C@@H](C)c2ccccc2)n1` yielded a Ki in data set [4] of 54 nM.
In turn, `C[C@H](Nc1nc(NCCOc2ccccc2)nc(N(C)C)n1)c1ccccc1` had an inhibition constant (Ki) in data set [4] of 23 nM.
On to `C[C@H](Nc1nc(N)nc(NCCOc2ccc(F)cc2)n1)c1ccc(F)cc1`, for which the Ki is more than 1000 nM in data set [1], more than 1000 nM in data set [2] and 100 nM in data set [3]. The bioavailability in data set [5] is 57%.
In data set [4], `CC(Nc1nc(N)nc(NCCc2ccccc2)n1)c1ccc(F)cc1` (stereo not drawn) had a Ki of 8 nM. That is a single-digit nanomolar value.
The same measure, in the same setting: then `C[C@H](Nc1ncnc(NCCOc2ccccc2)n1)c1ccccc1`, with 3 nM; and `C[C@@H](Nc1nc(N)nc(NCCOc2ccccc2)n1)c1ccccc1`, with more than 1000 nM.
For `C[C@H](Nc1nc(N)nc(NCCc2ccc(F)cc2)n1)c1ccc(F)cc1`, the Ki in data set [1] turned out to be 172 nM; in data set [2] it was 20 nM; in data set [3] it was 200 nM; in data set [4], 2 nM. The molecule also registered a bioavailability in data set [5] of 44%.
Consider `C[C@H](Nc1nc(F)nc(NCCOc2ccccc2)n1)c1ccccc1`, for which, in data set [4], the Ki amounted to 10 nM.
`CC(Nc1nc(N)nc(NCCc2cccs2)n1)c1ccc(F)cc1` (racemic): the Ki in data set [1] is 380 nM; in data set [2] it was 10 nM; in data set [3] it was more than 1000 nM; in data set [4], 2 nM.
For `CC(Nc1nc(N)nc(NCCCc2ccccc2)n1)c1ccccc1` (racemic), affinity in data set [4] was put at a Ki of 60 nM.
The same measure, in the same setting: for `CC(Nc1nc(N)nc(NCCOc2ccccc2)n1)c1ccccc1` (racemic) the value was 8 nM; for `CC(Nc1nc(N)nc(NCCc2cccnc2)n1)c1ccc(F)cc1` (racemic), more than 41000 nM.
On the same count and under the same terms, then `CC(Nc1nc(N)nc(NCCc2ccncc2)n1)c1ccc(F)cc1` (racemic), with more than 1000 nM.

These data come from ChEMBL document CHEMBL1137159, “Aminotriazine 5-HT7 antagonists” (Bioorg Med Chem Lett, 2004).
